Reference: ChEMBL document CHEMBL3576785, “Differential Targeting of Human Topoisomerase II Isoforms with Small Molecules” (J Med Chem, 2015)
pIC50: −log10 of the molar value. The source made the active and inactive calls. No cut-off for these calls is given here.

Columns and labels:
NALM-6 [1] = assay: Selectivity ratio of IC50 for TOP2B double knockout human NALM6 cells to IC50 for wild type human NALM6 cells; type: functional
K562 = assay: Activity of TOP2 in human K562 cells assessed as poisoning activity by measuring phosphorylation of gamma-H2AX at Ser139 at 100 uM after 1 hr by DAPI staining-based epifluorescence microscopic analysis; type: cell-based
Procedure, shortened: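 K562 cells (human leukaemia, similar expression of both TOP2 isoforms) exposed to 100 µM analogue, DMSO as vehicle control. γ-H2AX (phospho-Ser139 H2AX) detected by immunofluorescence microscopy with nuclear counterstain. Signal quantified in γ-H2AX-positive cells and normalised to VP-16-treated cells.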

[2] = Cytotoxicity against TOP2B double knockout human NALM6 cells assessed as growth inhibition after 5 days by XTT assay; type: functional, cell-based; details: NALM-6, 120 h
Procedure, shortened: (§1)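 Growth inhibition in Nalm-6 wild-type, TOP2A+/- and TOP2B-/- lines. IC50 values are means ±SD of 3 replicate experiments.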

[3] = Cytotoxicity against human NALM6 cells expressing 50% TOP2A assessed as growth inhibition after 5 days by XTT assay; type: functional, cell-based; details: NALM-6, 120 h; procedure, shortened: as §1
[4] = molecular target: DNA topoisomerase 2-alpha (Homo sapiens) (UniProt P11388); assay: Activity of TOP2A in human K562 cells assessed as poisoning activity at 100 uM after 1 hr by TARDIS assay; type: cell-based
Procedure, shortened: (§2)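 TARDIS (trapped in agarose DNA immunostaining) in K562 cells, which express both isoforms at similar levels. Cells given 100 µM analogue, DMSO as vehicle control. Drug-stabilised TOP2–DNA complexes detected with isoform-specific immunofluorescence, TOP2A or TOP2B. Fluorescence quantified and normalised to VP-16-treated cells. Single-dose screen, followed by dose–response.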

NALM-6 [5] = assay: Selectivity ratio of IC50 for human NALM6 cells expressing 50% TOP2A to IC50 for wild type human NALM6 cells; type: functional
[6] = molecular target: DNA topoisomerase 2-beta (Homo sapiens) (UniProt Q02880); assay: Activity of TOP2B in human K562 cells assessed as poisoning activity at 100 uM after 1 hr by TARDIS assay; type: cell-based; procedure, shortened: as §2
[7] = Cytotoxicity against wild type human NALM6 cells assessed as growth inhibition after 5 days by XTT assay; type: functional, cell-based; details: NALM-6, 120 h; procedure, shortened: as §1

DNA topoisomerase 2-alpha (Homo sapiens), sequence (P11388 whole entry, canonical isoform): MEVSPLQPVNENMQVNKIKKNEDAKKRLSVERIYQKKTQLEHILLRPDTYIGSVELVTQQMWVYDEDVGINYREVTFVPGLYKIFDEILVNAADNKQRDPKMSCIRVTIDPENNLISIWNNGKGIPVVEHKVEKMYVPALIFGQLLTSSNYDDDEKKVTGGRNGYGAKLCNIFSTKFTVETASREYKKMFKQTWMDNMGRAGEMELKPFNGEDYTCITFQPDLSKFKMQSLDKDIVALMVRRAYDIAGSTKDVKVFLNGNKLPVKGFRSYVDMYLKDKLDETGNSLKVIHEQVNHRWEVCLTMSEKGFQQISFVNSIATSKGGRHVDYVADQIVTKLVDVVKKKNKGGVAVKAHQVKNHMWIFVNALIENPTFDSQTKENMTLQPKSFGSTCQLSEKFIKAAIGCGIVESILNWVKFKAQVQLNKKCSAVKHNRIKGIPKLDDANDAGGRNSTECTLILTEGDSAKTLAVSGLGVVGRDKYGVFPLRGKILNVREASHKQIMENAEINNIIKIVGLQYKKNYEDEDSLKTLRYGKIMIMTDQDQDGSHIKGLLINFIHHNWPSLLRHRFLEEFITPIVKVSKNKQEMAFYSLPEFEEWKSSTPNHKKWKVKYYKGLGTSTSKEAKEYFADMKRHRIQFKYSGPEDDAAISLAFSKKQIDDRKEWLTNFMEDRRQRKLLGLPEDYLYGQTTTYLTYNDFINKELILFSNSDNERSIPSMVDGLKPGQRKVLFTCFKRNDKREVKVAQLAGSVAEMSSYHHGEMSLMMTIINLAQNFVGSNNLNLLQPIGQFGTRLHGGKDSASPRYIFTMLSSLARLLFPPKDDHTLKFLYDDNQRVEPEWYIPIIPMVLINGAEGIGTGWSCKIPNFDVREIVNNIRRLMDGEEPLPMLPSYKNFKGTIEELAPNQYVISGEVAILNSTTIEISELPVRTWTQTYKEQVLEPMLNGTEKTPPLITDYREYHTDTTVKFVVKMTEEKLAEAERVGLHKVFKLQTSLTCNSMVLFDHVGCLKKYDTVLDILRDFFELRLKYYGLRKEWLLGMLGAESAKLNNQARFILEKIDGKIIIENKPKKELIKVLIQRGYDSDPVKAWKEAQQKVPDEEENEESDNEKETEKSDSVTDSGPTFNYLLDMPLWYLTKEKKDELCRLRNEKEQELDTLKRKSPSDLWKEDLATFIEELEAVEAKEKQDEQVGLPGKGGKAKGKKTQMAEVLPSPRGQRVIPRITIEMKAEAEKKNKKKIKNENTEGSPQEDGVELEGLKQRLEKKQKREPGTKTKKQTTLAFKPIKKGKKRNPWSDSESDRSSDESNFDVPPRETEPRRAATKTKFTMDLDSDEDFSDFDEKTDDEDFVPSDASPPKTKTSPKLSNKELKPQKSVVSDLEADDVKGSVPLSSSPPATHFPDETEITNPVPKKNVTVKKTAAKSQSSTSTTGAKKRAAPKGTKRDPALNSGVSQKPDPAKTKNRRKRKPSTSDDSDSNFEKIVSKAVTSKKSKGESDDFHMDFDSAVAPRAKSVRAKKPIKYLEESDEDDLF
DNA topoisomerase 2-beta (Homo sapiens), sequence (Q02880 whole entry): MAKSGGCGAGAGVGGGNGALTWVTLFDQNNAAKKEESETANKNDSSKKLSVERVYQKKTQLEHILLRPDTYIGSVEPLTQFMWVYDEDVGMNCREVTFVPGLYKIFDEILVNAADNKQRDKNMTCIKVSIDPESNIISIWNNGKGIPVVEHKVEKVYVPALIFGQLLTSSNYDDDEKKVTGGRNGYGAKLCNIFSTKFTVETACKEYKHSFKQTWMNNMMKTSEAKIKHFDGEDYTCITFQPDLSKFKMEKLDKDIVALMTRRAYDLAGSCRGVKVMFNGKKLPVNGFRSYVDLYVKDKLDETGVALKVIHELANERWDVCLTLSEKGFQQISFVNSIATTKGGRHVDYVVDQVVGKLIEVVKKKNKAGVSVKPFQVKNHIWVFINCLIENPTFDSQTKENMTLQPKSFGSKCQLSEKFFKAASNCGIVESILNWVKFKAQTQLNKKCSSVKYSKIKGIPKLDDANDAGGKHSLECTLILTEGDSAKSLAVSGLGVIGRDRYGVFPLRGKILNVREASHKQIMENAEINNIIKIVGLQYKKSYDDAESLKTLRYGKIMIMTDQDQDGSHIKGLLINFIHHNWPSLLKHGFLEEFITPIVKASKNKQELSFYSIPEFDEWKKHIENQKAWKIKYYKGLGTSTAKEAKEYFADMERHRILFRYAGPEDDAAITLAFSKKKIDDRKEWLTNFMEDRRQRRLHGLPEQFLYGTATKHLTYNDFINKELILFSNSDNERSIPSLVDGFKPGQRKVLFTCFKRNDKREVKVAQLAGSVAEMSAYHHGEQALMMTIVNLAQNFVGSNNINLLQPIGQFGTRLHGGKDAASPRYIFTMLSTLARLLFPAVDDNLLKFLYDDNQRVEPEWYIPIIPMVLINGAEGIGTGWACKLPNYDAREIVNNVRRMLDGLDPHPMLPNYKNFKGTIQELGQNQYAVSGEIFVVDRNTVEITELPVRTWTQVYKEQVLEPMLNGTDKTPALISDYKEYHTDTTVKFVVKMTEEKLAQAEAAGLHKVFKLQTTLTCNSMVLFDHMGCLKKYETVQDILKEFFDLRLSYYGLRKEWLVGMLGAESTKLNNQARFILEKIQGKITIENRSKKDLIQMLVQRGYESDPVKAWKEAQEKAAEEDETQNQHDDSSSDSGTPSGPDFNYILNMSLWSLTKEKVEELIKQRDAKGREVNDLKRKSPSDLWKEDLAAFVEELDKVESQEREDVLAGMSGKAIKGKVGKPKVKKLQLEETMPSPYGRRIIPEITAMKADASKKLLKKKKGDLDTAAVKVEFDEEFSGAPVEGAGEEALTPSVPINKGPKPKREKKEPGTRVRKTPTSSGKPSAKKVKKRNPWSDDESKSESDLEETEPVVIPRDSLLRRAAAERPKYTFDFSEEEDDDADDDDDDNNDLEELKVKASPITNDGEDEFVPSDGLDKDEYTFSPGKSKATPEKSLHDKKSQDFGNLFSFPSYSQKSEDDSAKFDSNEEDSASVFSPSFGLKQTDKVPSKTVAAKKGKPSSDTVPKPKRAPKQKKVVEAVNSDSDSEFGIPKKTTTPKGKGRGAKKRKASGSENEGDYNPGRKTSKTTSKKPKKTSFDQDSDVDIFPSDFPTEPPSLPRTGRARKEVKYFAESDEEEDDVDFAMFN

| SMILES | Ratio IC50 (NALM-6 [1]) | Activity (K562) | pIC50 [2] | pIC50 [3] | Activity [4] | Ratio IC50 (NALM-6 [5]) | Activity [6] | pIC50 [7] |
| --- | --- | --- | --- | --- | --- | --- | --- | --- |
| COc1cc([C@@H]2c3cc4c(cc3[C@@H](n3cc(CN(C)C)nn3)[C@H]3COC(=O)[C@H]23)OCO4)cc(OC)c1O | 2.1 | Active | 5.88 | 6.07 | Active | 1.4 | Active | 6.21 |
| COc1cc([C@@H]2c3cc4c(cc3[C@@H](OCc3cn(-c5ccc(O)cc5)nn3)[C@H]3COC(=O)[C@H]23)OCO4)cc(OC)c1O | 0.6 | Active | 5.72 | 5.46 | Active | 1 | Active | 5.47 |
| COc1cc([C@@H]2c3cc4c(cc3[C@@H](O[C@@H]3O[C@@H]5CO[C@@H](C)O[C@H]5[C@H](O)[C@H]3O)[C@H]3COC(=O)[C@H]23)OCO4)cc(OC)c1O [ETOPOSIDE] | 1.4 | Active | 6.74 | 6.63 | Active | 1.7 | Active | 6.87 |
| COc1cc([C@@H]2c3cc4c(cc3[C@@H](OCc3cn(Cc5ccc(C(=O)O)cc5)nn3)[C@H]3COC(=O)[C@H]23)OCO4)cc(OC)c1OC | – | Active | – | – | – | – | – | < 5.00 |
| COc1cc([C@@H]2c3cc4c(cc3[C@@H](OCc3cn(CCCN(C)C)nn3)[C@H]3COC(=O)[C@H]23)OCO4)cc(OC)c1O | 2 | Active | 5.63 | 5.72 | Active | 1.6 | Active | 5.92 |
| COC(=O)CCCCCn1cc(CO[C@@H]2c3cc4c(cc3[C@@H](c3cc(OC)c(O)c(OC)c3)[C@H]3C(=O)OC[C@@H]32)OCO4)nn1 | – | Active | – | – | Active | – | Active | 5.41 |
